Screening results as filed in PubChem.
Scp-1 inhibitor: blocks human Scp-1 phosphatase activity; Q9GZU7; 340,000 compounds, 0.88% hits; Recombinant Scp1, phosphopeptide, malachite green phosphate absorbance; inhibition, % at 20 µM;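 active = inhibition above about 50% at 20 µM, limit read from the data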;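 also: plate controls were DMSO wells with enzyme for no effect and wells lacking enzyme for full effect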
Target sequence (Q9GZU7 76-261 limits assumed): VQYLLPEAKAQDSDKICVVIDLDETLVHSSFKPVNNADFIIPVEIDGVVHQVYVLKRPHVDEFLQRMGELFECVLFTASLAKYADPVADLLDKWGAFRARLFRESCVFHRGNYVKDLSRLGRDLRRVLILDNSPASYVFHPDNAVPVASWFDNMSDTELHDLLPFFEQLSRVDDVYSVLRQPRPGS
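Incubation: 45 min enzyme reaction at room temperature / System: truncated SCP-1 phosphatase (76-261aa) / Reagent: Phospho 17-mer peptide substrate / Buffer or medium: Acidic Tris acetate buffer with magnesium and detergent / Signal: absorbance at 630 nm / Doses: one concentration, 20 µM, with 1.0% DMSO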
rCAG RNA binder: molecules binding r(CAG) RNA repeats; 370,000 compounds, 1.3% hits; inhibition, % at 3 µM; r(CAG) RNA repeat, TO-PRO-1 dye displacement fluorescence;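 active = inhibition above the plate cutoff, the mean of all test compounds on that plate plus 3 SD, cut at about 35% in these data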;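 also: 0% = DMSO alone and 100% = 100 µM mitoxantrone as full dye displacement; higher means more dye released from RNA so lower well fluorescence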
NadD block: NadD (S. aureus) enzyme inhibition | purified NadD enzyme, colorimetric absorbance read-out | inhibition, % at 20 µM | 360,000 compounds, 0.78% hits; in the data active = inhibition above about 26%
STEP inh: inhibitors of human striatal-enriched phosphatase STEP. recombinant STEP, OMFP fluorogenic substrate, fluorescence. inhibition, % at 20 µM. 360,000 compounds, 0.25% hits. AID 588621;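 active = inhibition at 20 µM, scaled per plate between control wells, above about 37%, limit read from the data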;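 also: 0% = DMSO with enzyme and substrate and 100% = substrate only without enzyme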
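System: STEP (striatal-enriched tyrosine phosphatase) enzyme, cell-free; medium: Bis-Tris pH 6.0 buffer with DTT, detergent; dosing: 20 µM, 1% DMSO; times: reaction 20 min, ambient temperature; detection: fluorescence, 480/540 nm; read-out basis: normalized % inhibition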
LMPTP inh: blocks human LMPTP phosphatase; P24666; recombinant LMPTP-A, OMFP fluorogenic substrate, fluorescence intensity; inhibition, % at 20 µM; 360,000 compounds, 0.22% hits; AID 651560;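 active = compounds that cut the enzyme signal by at least half of the control window in the single-dose screen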;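 also: plate controls were DMSO wells with enzyme plus substrate for no effect and substrate without enzyme for full effect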
Target sequence (P24666 whole entry, looked up): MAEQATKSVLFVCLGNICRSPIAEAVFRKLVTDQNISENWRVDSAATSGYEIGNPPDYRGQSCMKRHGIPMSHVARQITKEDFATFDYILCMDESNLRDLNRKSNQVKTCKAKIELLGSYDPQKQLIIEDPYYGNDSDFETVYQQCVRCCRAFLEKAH
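Buffer or medium: Bis-Tris pH 6.0, DTT, detergent; Assay system: LMPTP-A enzyme; Quantity: 0.625 nM enzyme; Detection: endpoint fluorescence intensity; Times: 50 min dark incubation at room temperature; Controls: substrate-only low control, DMSO enzyme-plus-substrate high control; Doses: single 20 µM dose; Read-out: percent inhibition versus substrate-only and uninhibited controls; Reagent: 400 µM OMFP.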
The depositor's hits bear a star; nt = not tested or not shown. Compounds with a hit are over-represented: about 2.6% of the library has one in this group of screens.

SMILES	Scp-1 inhibitor	rCAG RNA binder	NadD block	STEP inh	LMPTP inh
C=CCn1c(SCC(=O)c2ccc(O)c(O)c2)nnc1-c1cccnc1	72*	22	1	7	24
Cc1cccc(/C=N\NC(=O)c2ccc(Cl)cc2)c1O	95*	7	10	16	41
O=C(CSc1nc(-c2ccccc2)nc2c1Cc1ccccc1O2)Nc1ccc(C(=O)O)cc1	90*	4	19	87*	79*
COc1cccc(/C=N/NC(=O)c2[nH]c(C)c(C(=O)N/N=C/c3cccc(OC)c3O)c2C)c1O	-14	25	35*	4	2
COC(=O)[C@]12C[C@H](CC(=O)NCc3cccs3)C(=O)N(Cc3cccc4ccccc34)C1=C[C@H](C(C)(C)C)O[C@@H]2C	nt	2	nt	nt	nt
O=C(c1ccc(CSc2nc3ccncc3[nH]2)cc1)N1CCCCCC1	-12	-3	-1	0	17
CCC(C)(C)C(=O)N1CCc2cc(S(=O)(=O)N(C)Cc3ccco3)ccc21	nt	5	nt	nt	nt
O=S(=O)(O)c1ccc(O)c2cc(Nc3ccccc3)ccc12	96*	97*	68*	99*	96*
CCC(=O)N(Cc1ccccc1)c1ccccc1C(=O)Nc1cc(OC)ccc1OC	nt	-1	nt	nt	nt
O=C(O)C1Nc2c(Cl)cc(Cl)cc2C2C=CCC12 (stereo not drawn)	72*	nt	28	41*	87*
Clc1cccc(C2Nc3cccc4cccc(c34)N2)c1	6	11	27*	6	4
O=C(NCc1ccc2c(c1)OCO2)C1CC(=O)N(CCc2ccc(F)cc2)C1 (stereo not drawn)	-1	5	-1	0	0
O=C(O)CCNc1ccc(NCCC(=O)O)c2c1C(=O)c1ccccc1C2=O	86*	19	10	96*	72*
CCOC(=O)[C@@]12CN(C(=O)OC(C)(C)C)CC=C1N(Cc1ccc(OC)cc1)C(=O)[C@H]2CC(=O)NCCCN1CCCC1=O	nt	3	nt	nt	nt
CCCC(=O)OC[C@H]1CN(C2CCCC2)S(=O)(=O)c2c(Oc3ccccc3)cccc2O1	nt	1	nt	nt	nt
CC(=O)Nc1ccc(OCc2cn(CC(=O)c3ccc(O)cc3)nn2)cc1	nt	3	32*	0	0
COc1ccc(-c2nn(-c3ccccc3)cc2C2CC(c3cccs3)=NN2C(=O)CCCC(=O)O)cc1 (stereo not drawn)	17	15	18	-2	1
CC(C)n1nnnc1C1(C)Cn2nccc2C(=O)N1Cc1cccc(C(F)(F)F)c1 (stereo not drawn)	nt	2	nt	nt	nt
O=C(NN1C(=O)/C(=C/C=C/c2ccccc2)SC1=S)c1ccncc1	-1	29	34*	0	4
COCCCOc1ccnc(CS(=O)c2nc3ccccc3[nH]2)c1C (stereo not drawn)	14	4	2	74*	1
NNc1ccc([N+](=O)[O-])c2[nH][nH]c(=O)c12	nt	42*	19	96*	84*
COc1cc(/C=C/c2ccc(O)cc2)cc(OC)c1	1	13	3	-3	3
COc1ccc([C@@H]2CC=C(C(=O)O)[C@H](c3cccc(Cl)c3)N2S(=O)(=O)c2ccccc2C)cc1	-17	74*	4	-2	-1
COc1ccc(C)cc1NC(=S)NNC(=O)c1ccccc1Cl	2	17	5	3	-1
CC1(c2nnnn2Cc2ccccc2)CCSCC(=O)N1Cc1cccs1 (stereo not drawn)	nt	2	nt	nt	nt
SMILES	Scp-1 inhibitor	rCAG RNA binder	NadD block	STEP inh	LMPTP inh
O=C(CCCN1C(=O)/C(=C\c2cccs2)SC1=S)Nc1cccc(C(=O)O)c1	-3	3	13	1	0
CN(C)CC(C)(C)CNS(=O)(=O)c1ccc(Cl)cc1	-1	-1	-1	4	-2
Cc1c(C(=O)OCc2ccccc2)[nH]c2c1C(=O)CC(c1ccco1)C2 (stereo not drawn)	71*	nt	16	3	79*
CS(=O)c1ccccc1O (stereo not drawn)	-1	4	0	-2	-3
Cc1ccccc1Cn1cc(COC(=O)N2CCOCC2)nn1	nt	3	nt	nt	nt
Cc1cc(-c2nc3c4c5c(sc4[nH]c(=O)n3n2)CCC5)c(C)o1	58*	nt	-1	2	6
O=C(CCc1nnc2n(Cc3ccc(Cl)cc3)c(=O)c3ccccc3n12)N1CCN(c2ccccn2)CC1	5	nt	11	8	64*
O=C(OCc1cn(Cc2cccc(F)c2F)nn1)N1CCCC1	nt	0	nt	nt	nt
CC(C)c1ccc(S(=O)(=O)N2CCN(CC(=O)c3ccc(O)c(O)c3)CC2)cc1	nt	10	3	2	68*
Cc1ccccc1Cn1ccc(NC(=O)c2cc3ncc(Br)cn3n2)n1	-6	-3	-9	-3	-1
N=c1c(C(=O)NCc2ccc3c(c2)OCO3)cc2c(=O)n3ccccc3nc2n1Cc1cccnc1	-3	6	30	2	65*
CSc1nsc(/C=C/Nc2ccc(Cl)cc2)c1C#N	-7	26	15	7	2
COC(=O)[C@]12C[C@H](CC(=O)NCC34CC5CC(CC(C5)C3)C4)C(=O)N(Cc3ccc(Cl)cc3Cl)C1=C[C@H](C(C)C)O[C@@H]2C1CC1	nt	14	nt	nt	nt
N#Cc1ccc(/C=C2\CC3(OC(=O)C4CCCC4)CCCN2C3)cc1 (stereo not drawn)	nt	2	nt	nt	nt
O=C(CCCOc1ccc(Cl)cc1Cl)NNC(=O)c1ccc(NC(=O)c2ccccc2)cc1	41	4	24	6	69*
CC(=O)Nc1ccc2nc3c(=O)n(C)c(=O)n(C)c3nc2c1	84*	-2	1	2	1
Cc1cc(NS(=O)(=O)c2ccc(NC(=O)c3ccccc3C)cc2)no1	-5	7	-2	0	-1
O=C(O)c1cc(C(=O)O)cc(-c2ccc(/C=c3/sc4nc5ccccc5n4c3=O)o2)c1	70*	nt	nt	nt	nt
O=C(CN1C(=O)S/C(=C\c2ccc(-c3cc(C(=O)O)ccc3Cl)o2)C1=O)Nc1ccc2c(c1)OCO2	nt	49*	53*	90*	74*
Cc1ccc(S(=O)(=O)N2[C@@H](c3ccccc3F)C(C(=O)O)=CC[C@H]2c2ccc(Cl)c(Cl)c2)cc1	-9	74*	14	2	1
COc1cc(/C=N/n2c(-c3ccc4c(c3)NC(=O)CO4)csc2=Nc2cccc(C)c2)ccc1O	2	16	35*	-1	5
CC(=O)c1cc(-c2ccc3[nH]ccc3c2)c(=O)n2c1CCC2	nt	4	nt	nt	nt
CSCCOC(=O)c1[nH]c2c(c1C)C(=O)CC(c1ccco1)C2 (stereo not drawn)	75*	8	-2	0	22
O=C(C1COc2ccccc2O1)N1CCc2ccccc21 (stereo not drawn)	74*	-2	-6	6	2
Cc1[nH]c2ccccc2c1/C=N/NC(=O)c1cccc([N+](=O)[O-])c1	-1	6	2	0	1
